# Active and inactive are the calls of the source. The calls are words filed in the database; no cut-off is given here.
# How the values were obtained:
# [1] = tested on: HCT-15; assay: Antiproliferative activity against human HCT15 cells assessed as effect on cell adhesion after 24 hrs by light microscopic analysis; assay type: functional, cell-based
# Outline: (§1)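 Cancer cells treated with 0−10 μM and examined by light microscopy for changes in cell adhesion and morphology.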
# [2] = tested on: HeLa S3; assay: Antiproliferative activity against human HeLaS3 cells assessed as effect on cell adhesion after 24 hrs by light microscopic analysis; assay type: functional, cell-based; outline: as §1
# [3] = tested on: HCT-15; assay: Antiproliferative activity against human HCT15 cells after 24 hrs by WST-1 assay; assay type: functional, cell-based; settings: HCT-15, 24 h
# Outline: (§2)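 WST-1 viability assay. Cells seeded at 5 × 10^3 per well and grown 24 h, then given lissoclibadins at 0.1−40 μM (etoposide 1.0−100 μM) in triplicate for 24 h. WST-1 added and absorbance read 4 h later at 450 nm, background subtracted at 650 nm. Viability expressed as % of control; IC50 taken as 50% inhibition of viability. Three experiments, mean ± SD.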
# [4] = tested on: HeLa S3; assay: Antiproliferative activity against human HeLaS3 cells after 24 hrs by WST-1 assay; assay type: functional, cell-based; settings: HeLa S3, 24 h; outline: as §2
# [5] = tested on: MCF7; assay: Antiproliferative activity against human MCF7 cells after 24 hrs by WST-1 assay; assay type: functional, cell-based; settings: MCF7, 24 h; outline: as §2
# [6] = tested on: NCI-H28; assay: Antiproliferative activity against human NCI-H28 cells after 24 hrs by WST-1 assay; assay type: functional, cell-based; settings: NCI-H28, 24 h; outline: as §2
# [7] = tested on: MCF7; assay: Antiproliferative activity against human MCF7 cells assessed as effect on cell adhesion after 24 hrs by light microscopic analysis; assay type: functional, cell-based; outline: as §1
# [8] = tested on: NCI-H28; assay: Antiproliferative activity against human NCI-H28 cells assessed as effect on cell adhesion after 24 hrs by light microscopic analysis; assay type: functional, cell-based; outline: as §1
# [9] = tested on: HCT-15; assay: Antiproliferative activity against human HCT15 cells assessed as effect on cell morphology after 24 hrs by light microscopic analysis; assay type: functional, cell-based; outline: as §1
# [10] = tested on: HeLa S3; assay: Antiproliferative activity against human HeLaS3 cells assessed as effect on cell morphology after 24 hrs by light microscopic analysis; assay type: functional, cell-based; outline: as §1
# [11] = tested on: MCF7; assay: Antiproliferative activity against human MCF7 cells assessed as effect on cell morphology after 24 hrs by light microscopic analysis; assay type: functional, cell-based; outline: as §1
# [12] = tested on: NCI-H28; assay: Antiproliferative activity against human NCI-H28 cells assessed as effect on cell morphology after 24 hrs by light microscopic analysis; assay type: functional, cell-based; outline: as §1
# [13] = tested on: HCT-15; assay: Antiproliferative activity against human HCT15 cells assessed as effect on cell adhesion up to 10 uM after 24 hrs by light microscopic analysis; assay type: functional, cell-based; outline: as §1
# [14] = tested on: HeLa S3; assay: Antiproliferative activity against human HeLaS3 cells assessed as effect on cell adhesion up to 10 uM after 24 hrs by light microscopic analysis; assay type: functional, cell-based; outline: as §1
# [15] = tested on: MCF7; assay: Antiproliferative activity against human MCF7 cells assessed as effect on cell adhesion up to 10 uM after 24 hrs by light microscopic analysis; assay type: functional, cell-based; outline: as §1
# [16] = tested on: NCI-H28; assay: Antiproliferative activity against human NCI-H28 cells assessed as effect on cell adhesion up to 10 uM after 24 hrs by light microscopic analysis; assay type: functional, cell-based; outline: as §1
# [17] = tested on: HCT-15; assay: Antiproliferative activity against human HCT15 cells assessed as effect on cell morphology up to 10 uM after 24 hrs by light microscopic analysis; assay type: functional, cell-based; outline: as §1
# [18] = tested on: HeLa S3; assay: Antiproliferative activity against human HeLaS3 cells assessed as effect on cell morphology up to 10 uM after 24 hrs by light microscopic analysis; assay type: functional, cell-based; outline: as §1
# [19] = tested on: MCF7; assay: Antiproliferative activity against human MCF7 cells assessed as effect on cell morphology up to 10 uM after 24 hrs by light microscopic analysis; assay type: functional, cell-based; outline: as §1
# [20] = tested on: NCI-H28; assay: Antiproliferative activity against human NCI-H28 cells assessed as effect on cell morphology up to 10 uM after 24 hrs by light microscopic analysis; assay type: functional, cell-based; outline: as §1
# [21] = tested on: HCT-15; assay: Antiproliferative activity against human HCT15 cells assessed as nuclear chromatin condensation at 5 uM after 24 hrs by Hoechst-33258 staining-based fluorescent microscopic analysis; assay type: functional, cell-based
# Outline: (§3)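 Cells at 5 × 10^4 cells/mL precultured 24 h, then treated 24 h (HCT-15 at 5 μM; HeLa-S3, MCF-7, NCI-H28 at 10 μM). Cells trypsinized, washed in PBS, fixed in 1.0% paraformaldehyde at 4 °C for 15 min, stained with 1 mg/mL Hoechst-33258 at 4 °C for 15 min. After washing, mounted in antifade reagent and examined by fluorescence microscopy.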
# [22] = tested on: HCT-15; assay: Antiproliferative activity against human HCT15 cells assessed as fragmentation of nuclei at 5 uM after 24 hrs by Hoechst-33258 staining-based fluorescent microscopic analysis; assay type: functional, cell-based; outline: as §3
# [23] = tested on: HeLa S3; assay: Antiproliferative activity against human HeLaS3 cells assessed as nuclear chromatin condensation at 10 uM after 24 hrs by Hoechst-33258 staining-based fluorescent microscopic analysis; assay type: functional, cell-based; outline: as §3
# [24] = tested on: HeLa S3; assay: Antiproliferative activity against human HeLaS3 cells assessed as fragmentation of nuclei at 10 uM after 24 hrs by Hoechst-33258 staining-based fluorescent microscopic analysis; assay type: functional, cell-based; outline: as §3
# [25] = tested on: MCF7; assay: Antiproliferative activity against human MCF7 cells assessed as nuclear chromatin condensation at 10 uM after 24 hrs by Hoechst-33258 staining-based fluorescent microscopic analysis; assay type: functional, cell-based; outline: as §3
# [26] = tested on: MCF7; assay: Antiproliferative activity against human MCF7 cells assessed as fragmentation of nuclei at 10 uM after 24 hrs by Hoechst-33258 staining-based fluorescent microscopic analysis; assay type: functional, cell-based; outline: as §3
# [27] = tested on: NCI-H28; assay: Antiproliferative activity against human NCI-H28 cells assessed as nuclear chromatin condensation at 10 uM after 24 hrs by Hoechst-33258 staining-based fluorescent microscopic analysis; assay type: functional, cell-based; outline: as §3
# [28] = tested on: NCI-H28; assay: Antiproliferative activity against human NCI-H28 cells assessed as nuclear fragmentation at 10 uM after 24 hrs by Hoechst-33258 staining-based fluorescent microscopic analysis; assay type: functional, cell-based; outline: as §3
# [29] = tested on: HCT-15; assay: Induction of apoptosis in human HCT15 cells assessed as early apoptotic cells at 5 uM after 3 hrs by annexin V-FITC/propidium iodide staining-based flow cytometric analysis relative to control; assay type: functional
# Outline: (§4)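 HCT-15 cells at 5 × 10^4 cells/mL precultured 24 h, then given 5.0 μM in DMSO or DMSO alone (final 0.1%) for 3, 6, 12 or 24 h. Adherent cells trypsinized, pooled, stained with annexin V-FITC and PI, and analysed by flow cytometry. Early apoptosis = annexin V+/PI−; late = annexin V+/PI+. Three independent experiments, mean ± SD.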
# [30] = tested on: HCT-15; assay: Induction of apoptosis in human HCT15 cells assessed as early apoptotic cells at 5 uM after 6 hrs by annexin V-FITC/propidium iodide staining-based flow cytometric analysis relative to control; assay type: functional; outline: as §4
# [31] = tested on: HCT-15; assay: Induction of apoptosis in human HCT15 cells assessed as early apoptotic cells at 5 uM after 12 hrs by annexin V-FITC/propidium iodide staining-based flow cytometric analysis relative to control; assay type: functional; outline: as §4
# [32] = tested on: HCT-15; assay: Induction of apoptosis in human HCT15 cells assessed as early apoptotic cells at 5 uM after 24 hrs by annexin V-FITC/propidium iodide staining-based flow cytometric analysis relative to control; assay type: functional; outline: as §4
# [33] = tested on: HCT-15; assay: Induction of apoptosis in human HCT15 cells assessed as late apoptotic cells at 5 uM by annexin V-FITC/propidium iodide staining-based flow cytometric analysis; assay type: functional, cell-based; settings: TDE = time-dependent effect; outline: as §4
# [34] = tested on: HCT-15; assay: Induction of apoptosis in human HCT15 cells at 5 uM after 12 hrs in presence of pan-caspase inhibitor z-VAD-fmk by annexin V-FITC/propidium iodide staining-based flow cytometric analysis (reference value: 64%); assay type: functional
# Outline: (§5)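 HCT-15 cells at 5 × 10^4 cells/mL precultured 24 h, then given z-VAD-fmk, z-IETD-fmk or z-LEHD-fmk at 50 μM for 30 min before 5.0 μM compound in DMSO (DMSO final 0.1%). Annexin V-FITC/PI staining read by flow cytometry. Three independent experiments, mean ± SD; one-way ANOVA with Bonferroni post hoc tests.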
# [35] = tested on: HCT-15; assay: Induction of apoptosis in human HCT15 cells at 5 uM after 12 hrs in presence of caspase-8 inhibitor z-IETD-fmk by annexin V-FITC/propidium iodide staining-based flow cytometric analysis; assay type: functional, cell-based; outline: as §5
# [36] = tested on: HCT-15; assay: Induction of apoptosis in human HCT15 cells at 5 uM after 12 hrs in presence of caspase-9 inhibitor z-LEHD-fmk by annexin V-FITC/propidium iodide staining-based flow cytometric analysis; assay type: functional, cell-based; outline: as §5
# [37] = tested on: HCT-15; assay: Induction of apoptosis in human HCT15 cells assessed as effect on cell adhesion at 5 uM in presence of caspase-9 inhibitor z-LEHD-fmk by light microscopic analysis; assay type: functional, cell-based
# [38] = tested on: HCT-15; assay: Induction of apoptosis in human HCT15 cells assessed as effect on cell adhesion at 5 uM in presence of caspase-8 inhibitor z-IETD-fmk by light microscopic analysis; assay type: functional, cell-based
# [39] = tested on: HCT-15; assay: Induction of apoptosis in human HCT15 cells assessed as effect on cell adhesion at 5 uM in presence of pan-caspase inhibitor z-VAD-fmk by light microscopic analysis; assay type: functional, cell-based
# [40] = tested on: HCT-15; assay: Induction of apoptosis in human HCT15 cells assessed as effect on cell morphology at 5 uM in presence of caspase-9 inhibitor z-LEHD-fmk by light microscopic analysis; assay type: functional, cell-based
# [41] = tested on: HCT-15; assay: Induction of apoptosis in human HCT15 cells assessed as effect on cell morphology at 5 uM in presence of caspase-8 inhibitor z-IETD-fmk by light microscopic analysis; assay type: functional, cell-based
# [42] = tested on: HCT-15; assay: Induction of apoptosis in human HCT15 cells assessed as effect on cell morphology at 5 uM in presence of pan-caspase inhibitor z-VAD-fmk by light microscopic analysis; assay type: functional, cell-based
# [43] = tested on: HCT-15; assay: Antitumor activity against human HCT15 cells xenografted in BALB/c nu/nu athymic mouse assessed as tumor growth inhibition at 25 mg/kg/day administered intratumorally on day 0, 2, 4, 6, 8 and 10 measured on day 28 post dose relative to control; assay type: functional; settings: read-out: TGI
# Outline: (§6)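 Female 6-week-old Balb/c nu/nu mice injected subcutaneously in the lower back with HCT-15 cells (1 × 10^8/mL) mixed 1:1 with Matrigel. Once tumors reached 50−100 mm3 (day 0), mice were randomized, 6 per group. Dosing was intratumoral in PBS with 5% DMSO and 5% glucose on days 0, 2, 4, 6, 8 and 10; controls received vehicle. Tumor volume (L×W×D×π/6) and body weight measured every other day to day 28.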
# [44] = tested on: HCT-15; assay: Antitumor activity against human HCT15 cells xenografted in BALB/c nu/nu athymic mouse assessed as tumor growth inhibition at 5 mg/kg administered intratumorally on day 0, 2, 4, 6, 8 and 10 measured up to 28 days; assay type: functional, organism-based; outline: as §6
# [45] = tested on: Mus musculus; assay: Toxicity in BALB/c nu/nu athymic mouse xenografted with human HCT15 cells assessed as body weight loss at 5 to 25 mg/kg administered intratumorally treated on day 0, 2, 4, 6, 8 and 10 measured every second day for 28 days; assay type: organism-based; settings: in vivo, other, 672 h; outline: as §6
compound,measurement,setting,value
COc1c(OC)c2c(c(CCN(C)C)c1SC)SSc1c(CCN(C)C)c(SC)c(OC)c(OC)c1Sc1c(OC)c(OC)c(SC)c(CCN(C)C)c1S2 [LISSOCLIBADIN 1],Activity,[1],Dose-dependent effect
same,Activity,[2],Dose-dependent effect
same,IC50,[3],4 µM
same,IC50,[4],6.3 µM
same,IC50,[5],7.6 µM
same,IC50,[6],7.1 µM
same,Activity,[7],Dose-dependent effect
same,Activity,[8],Dose-dependent effect
same,Activity,[9],Dose-dependent effect
same,Activity,[10],Dose-dependent effect
same,Activity,[11],Dose-dependent effect
same,Activity,[12],Dose-dependent effect
same,Activity,[13],Active
same,Activity,[14],Active
same,Activity,[15],Active
same,Activity,[16],Active
same,Activity,[17],Active
same,Activity,[18],Active
same,Activity,[19],Active
same,Activity,[20],Active
same,Activity,[21],Active
same,Activity,[22],Active
same,Activity,[23],Active
same,Activity,[24],Active
same,Activity,[25],Active
same,Activity,[26],Active
same,Activity,[27],Active
same,Activity,[28],Active
same,Activity,[29],11%
same,Activity,[30],37%
same,Activity,[31],43%
same,Activity,[32],40%
same,Activity,[33],Tde
same,Activity,[34],11%
same,Activity,[35],Active
same,Activity,[36],Active
same,Activity,[37],Active
same,Activity,[38],Active
same,Activity,[39],Active
same,Activity,[40],Active
same,Activity,[41],Active
same,Activity,[42],Active
same,inhibition in vivo at 25 mg/kg/day,[43],60%
same,TGI,[44],inactive
same,Activity,[45],Non-Toxic
